Measured values as given in ChEMBL document CHEMBL4385637, “2-Aryladenine derivatives as a potent scaffold for A1, A3 and dual A1/A3 adenosine receptor antagonists: Synthesis and structure-activity relationships” (Bioorg Med Chem, 2019).

Key:
[1] = target: T1, Adenosine receptor A1 (Homo sapiens) (UniProt P30542); assay: Displacement of [3H]DPCPX from human A1 receptor expressed in CHO-A1 cells at 10 uM incubated for 60 mins by scintillation counting method based radioligand competitive binding assay; format: cell-based
T1 sequence (whole entry): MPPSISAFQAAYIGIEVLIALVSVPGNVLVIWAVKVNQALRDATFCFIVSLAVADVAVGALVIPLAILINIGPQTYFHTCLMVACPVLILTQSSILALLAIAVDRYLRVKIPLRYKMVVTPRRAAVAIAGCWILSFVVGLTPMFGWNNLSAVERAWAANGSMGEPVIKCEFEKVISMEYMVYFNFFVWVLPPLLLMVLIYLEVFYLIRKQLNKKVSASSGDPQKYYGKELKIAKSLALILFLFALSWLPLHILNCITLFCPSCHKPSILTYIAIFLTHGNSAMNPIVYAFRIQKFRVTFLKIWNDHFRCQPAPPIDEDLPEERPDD
Procedure, shortened: (§1)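 CHO-A1 membranes, 15 μg protein, in 20 mM Hepes, 100 mM NaCl, 10 mM MgCl2, 2 UI/ml adenosine deaminase, pH 7.4. Radioligand 2 nM [3H]DPCPX; nonspecific binding with 10 μM (R)-PIA. Incubated 25 °C for 60 min, filtered, counted, in duplicate. Screen at 10 μM; compounds >80% inhibition tested at 6 concentrations (10 nM–100 μM), Ki by Cheng-Prusoff.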

Adenosine receptor A2a [2] = target: T2, Adenosine receptor A2a (Homo sapiens, UniProt P29274); assay: Displacement of [3H]ZM241385 from human A2A receptor expressed in HeLa-A2A cells at 10 uM incubated for 30 mins by scintillation counting method based radioligand competitive binding assay; format: cell-based
Procedure, shortened: (§2)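 Uses HeLa-A2A membranes, 10 µg protein, buffer 50 mM Tris-HCl, 1 mM EDTA, 10 mM MgCl2, 2 UI/mL adenosine deaminase, pH 7.4. 3 nM [3H]ZM241385; nonspecific with 50 µM NECA. 30 min at 25 °C, GF/C filtration, duplicate wells. Screened at 10 μM; if >80% inhibition, 6 concentrations 10 nM–100 μM, Ki by Cheng-Prusoff.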

[3] = target: T3, Adenosine receptor A2b (Homo sapiens) (UniProt P29275); assay: Displacement of [3H]DPCPX from human A2B receptor expressed in HEK-293-A2B cells at 10 uM incubated for 30 mins by scintillation counting method based radioligand competitive binding assay; format: cell-based
T3 sequence (whole entry): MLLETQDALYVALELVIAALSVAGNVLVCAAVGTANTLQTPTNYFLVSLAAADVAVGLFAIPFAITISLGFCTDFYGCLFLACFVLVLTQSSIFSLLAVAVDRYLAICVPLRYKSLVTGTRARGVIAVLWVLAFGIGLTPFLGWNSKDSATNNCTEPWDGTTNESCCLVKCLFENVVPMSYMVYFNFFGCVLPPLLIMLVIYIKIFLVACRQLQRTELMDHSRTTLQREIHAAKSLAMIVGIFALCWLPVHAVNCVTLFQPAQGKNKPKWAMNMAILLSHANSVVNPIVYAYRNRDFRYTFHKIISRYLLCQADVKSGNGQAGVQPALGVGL
Procedure, shortened: (§3)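 HEK-293-A2B membranes, 18 μg protein, in 50 mM Tris-HCl, 1 mM EDTA, 10 mM MgCl2, 0.1 mM benzamidine, 10 µg/mL bacitracin, 2 UI/mL adenosine deaminase, pH 6.5. Tracer 35 nM [3H]DPCPX; 400 μM NECA defines nonspecific binding. 25 °C for 30 min, GF/C filtration, duplicates. Single-point 10 μM screen, then 6-point curves (10 nM–100 μM), Cheng-Prusoff Ki.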

[4] = target: T4, Adenosine receptor A3 (Homo sapiens) (UniProt P0DMS8); assay: Displacement of [3H]NECA from human A3 receptor expressed in HeLa-A3 cells at 10 uM incubated for 180 mins by scintillation counting method based radioligand competitive binding assay; format: cell-based
T4 sequence (whole entry): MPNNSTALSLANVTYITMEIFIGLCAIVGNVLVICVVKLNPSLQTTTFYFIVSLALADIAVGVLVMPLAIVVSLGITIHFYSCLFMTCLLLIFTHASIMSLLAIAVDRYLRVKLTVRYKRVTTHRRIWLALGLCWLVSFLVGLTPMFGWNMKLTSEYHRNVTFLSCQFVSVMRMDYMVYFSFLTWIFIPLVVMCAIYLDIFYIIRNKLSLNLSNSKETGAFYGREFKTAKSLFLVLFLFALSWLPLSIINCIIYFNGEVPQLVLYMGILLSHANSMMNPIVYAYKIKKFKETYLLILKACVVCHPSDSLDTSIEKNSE
Procedure, shortened: (§4)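 Membranes of HeLa-A3 cells (90 μg protein) in 50 mM Tris-HCl, 1 mM EDTA, 5 mM MgCl2, 2 UI/mL adenosine deaminase, pH 7.4, with 30 nM [3H]NECA. Nonspecific: 100 μM (R)-PIA. 180 min at 25 °C, GF/B filtration, triplicates, scintillation counting. 10 μM single-point inhibition; >80% actives run at 6 concentrations (10 nM–100 μM), pKi via Cheng-Prusoff.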

Adenosine receptor A1 = target: T5, Adenosine receptor A1 (Homo sapiens, UniProt P30542); assay: Displacement of [3H]DPCPX from human A1 receptor expressed in CHO-A1 cells incubated for 60 mins by scintillation counting method based radioligand competitive binding assay; format: cell-based; procedure, shortened: as §1
T5 sequence (P30542 whole entry): T1 sequence (whole entry)

Adenosine receptor A3 = target: T6, Adenosine receptor A3 (Homo sapiens, UniProt P0DMS8); assay: Displacement of [3H]NECA from human A3 receptor expressed in HeLa-A3 cells incubated for 180 mins by scintillation counting method based radioligand competitive binding assay; format: cell-based; procedure, shortened: as §4
T6 sequence (P0DMS8 whole entry): T4 sequence (whole entry)

Adenosine receptor A2a [5] = target: T2, Adenosine receptor A2a; assay: Displacement of [3H]ZM241385 from human A2A receptor expressed in HeLa-A2A cells incubated for 30 mins by scintillation counting method based radioligand competitive binding assay; format: cell-based; procedure, shortened: as §2
Adenosine receptor A2b = target: T7, Adenosine receptor A2b (Homo sapiens, UniProt P29275); assay: Displacement of [3H]DPCPX from human A2B receptor expressed in HEK-293-A2B cells incubated for 30 mins by scintillation counting method based radioligand competitive binding assay; format: cell-based; procedure, shortened: as §3
T7 sequence (P29275 whole entry): T3 sequence (whole entry)

[6] = target: T4, Adenosine receptor A3 (Homo sapiens); assay: Antagonist activity at human A3 receptor in CHO-A3 cells assessed as reduction in NECA-induced inhibition of forskolin-stimulated cAMP accumulation preincubated for 15 mins followed by NECA addition and further incubated for 15 mins by ELISA; format: functional, cell-based
Procedure, shortened: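 CHO cells expressing human A3, washed in DMEM F-12 with 25 mM HEPES pH 7.4 and 30 μM rolipram. Compound preincubated 15 min, then NECA (0.1 nM–1 mM) and 10 μM forskolin added for 15 min. cAMP quantified by enzyme immunoassay. Antagonist curves run against 0.1 μM NECA, duplicates. pKB calculated from IC50, agonist level, A50 and Hill slope.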

[7] = target: T1, Adenosine receptor A1 (Homo sapiens); assay: Antagonist activity at human A1 receptor in CHO-A1 cells assessed as reduction in NECA-induced inhibition of forskolin-stimulated cAMP accumulation preincubated for 15 mins followed by NECA addition and further incubated for 15 mins by ELISA; format: functional, cell-based
Procedure, shortened: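 CHO-A1 cells stably expressing receptor, grown with dialyzed FBS, washed in F-12 medium with 25 mM HEPES pH 7.4 and 20 μM rolipram. Test compound preincubated 15 min, then NECA (0.1 nM–1 mM) plus 3 μM forskolin added for 15 min. cAMP measured by enzyme immunoassay with TMB readout. pKB derived from antagonist curve against NECA effect.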

T2 sequence (P29274 whole entry): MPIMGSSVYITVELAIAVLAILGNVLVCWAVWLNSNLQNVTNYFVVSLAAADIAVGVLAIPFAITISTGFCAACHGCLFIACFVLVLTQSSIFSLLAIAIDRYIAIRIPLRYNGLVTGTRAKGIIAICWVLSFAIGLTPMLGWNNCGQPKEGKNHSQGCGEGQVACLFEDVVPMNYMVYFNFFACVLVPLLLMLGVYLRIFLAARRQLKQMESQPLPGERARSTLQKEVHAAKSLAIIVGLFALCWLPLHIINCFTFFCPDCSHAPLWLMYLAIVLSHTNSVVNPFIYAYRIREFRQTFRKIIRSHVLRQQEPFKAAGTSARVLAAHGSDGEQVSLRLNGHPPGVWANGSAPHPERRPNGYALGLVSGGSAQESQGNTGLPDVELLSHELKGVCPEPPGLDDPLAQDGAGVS

| inhibition [1] [%] | inhibition (Adenosine receptor A2a [2]) [%] | inhibition [3] [%] | inhibition [4] [%] | Ki (Adenosine receptor A1) [µM] | Ki (Adenosine receptor A3) [µM] | Ki (Adenosine receptor A2a [5]) [µM] | Ki (Adenosine receptor A2b) [µM] | pKb [6] | pKb [7] | Structure (SMILES) |
| --- | --- | --- | --- | --- | --- | --- | --- | --- | --- | --- |
| > 80 | 12 | 24.1 | > 80 | 0.631 | 0.0398 | – | – | – | – | CN1CCN(c2nc(-c3ccc(Cl)c(Cl)c3)nc3[nH]cnc23)CC1 |
| 50.5 | 74.8 | 30.2 | 20 | – | – | – | – | – | – | Cn1cnc2c(N3CCCCC3)nc(-c3ccccc3O)nc21 |
| > 80 | > 80 | > 80 | > 80 | 0.01 | 0.0398 | 0.1 | 0.0794 | – | – | Oc1ccc(-c2nc(N3CCCCC3)c3nc[nH]c3n2)cc1 |
| > 80 | 37 | 53 | 48 | 0.398 | – | – | – | – | – | CN1CCN(c2nc(-c3ccc(O)cc3)nc3[nH]cnc23)CC1 |
| > 80 | 15.9 | 6.2 | > 80 | 0.398 | 0.0398 | – | – | – | – | CN1CCN(c2nc(-c3ccc(Cl)cc3)nc3[nH]cnc23)CC1 |
| > 80 | 43.5 | > 80 | > 80 | 0.0501 | 0.0398 | – | 1 | – | – | Clc1cccc(-c2nc(N3CCCCC3)c3nc[nH]c3n2)c1 |
| 35.2 | 36.4 | 32.7 | 2.1 | – | – | – | – | – | – | Cn1cnc2c(N3CCCCC3)nc(-c3ccccc3Cl)nc21 |
| > 80 | 52.7 | 29.9 | > 80 | 0.0794 | 0.1 | – | – | – | – | CN1CCN(c2nc(-c3cccc(Cl)c3)nc3[nH]cnc23)CC1 |
| > 80 | > 80 | 1.4 | > 80 | 0.126 | 0.00794 | 3.16 | – | 8.2 | – | Clc1ccc(-c2nc(N3CCCCC3)c3nc[nH]c3n2)cc1 |
| > 80 | 59.6 | 36 | 15.3 | 0.631 | – | – | – | – | – | CN1CCN(c2nc(-c3ccccc3O)nc3c2ncn3C)CC1 |
| 1.4 | 21 | 12.1 | > 80 | – | 0.2 | – | – | – | – | Clc1ccc(Cl)c(-c2nc(N3CCCCC3)c3nc[nH]c3n2)c1 |
| 45.7 | 21 | 19.2 | 38.3 | – | – | – | – | – | – | CN1CCN(c2nc(-c3cccc(Cl)c3)nc3c2ncn3C)CC1 |
| 17.2 | 24.1 | 26 | 33.7 | – | – | – | – | – | – | Cn1cnc2c(N3CCCCC3)nc(-c3cccc(O)c3O)nc21 |
| > 80 | > 80 | > 80 | > 80 | 0.01 | 0.0631 | 0.316 | 0.158 | – | 7.9 | Oc1cccc(-c2nc(N3CCCCC3)c3nc[nH]c3n2)c1 |
| > 80 | 9.1 | 13 | > 80 | 2.51 | 0.251 | – | – | – | – | CN1CCN(c2nc(-c3cc(Cl)ccc3Cl)nc3[nH]cnc23)CC1 |
| 78.5 | 54.8 | 29.3 | 49.1 | – | – | – | – | – | – | Cn1cnc2c(N3CCCCC3)nc(-c3cccc(O)c3)nc21 |
| 13.2 | 2.4 | 31 | 5.4 | – | – | – | – | – | – | Cn1cnc2c(N3CCCCC3)nc(-c3cc(Cl)ccc3Cl)nc21 |
| 24.1 | 7 | 0.7 | > 80 | – | 0.0794 | – | – | – | – | Clc1ccc(-c2nc(N3CCCCC3)c3nc[nH]c3n2)cc1Cl |
| 27.1 | 4.2 | 47.8 | 63.8 | – | – | – | – | – | – | CN1CCN(c2nc(-c3cccc(O)c3)nc3c2ncn3C)CC1 |
| > 80 | 1 | 27 | > 80 | 0.158 | 0.501 | – | – | – | – | CN1CCN(c2nc(-c3cccc(O)c3)nc3[nH]cnc23)CC1 |
| 65.2 | 25 | 28.3 | 35.3 | – | – | – | – | – | – | CN1CCN(c2nc(-c3ccc(Cl)c(Cl)c3)nc3c2ncn3C)CC1 |
| 22.4 | 17 | 24.2 | 6.1 | – | – | – | – | – | – | Cn1cnc2c(N3CCCCC3)nc(-c3cccc(Cl)c3)nc21 |
| 52.4 | 32 | 25.1 | > 80 | – | 0.794 | – | – | – | – | CN1CCN(c2nc(-c3ccc(Cl)c(C(F)(F)F)c3)nc3[nH]cnc23)CC1 |

| Structure (SMILES) | inhibition [1] [%] | inhibition (Adenosine receptor A2a [2]) [%] | inhibition [3] [%] | inhibition [4] [%] | Ki (Adenosine receptor A1) [µM] | Ki (Adenosine receptor A3) [µM] | Ki (Adenosine receptor A2a [5]) [µM] | Ki (Adenosine receptor A2b) [µM] | pKb [6] | pKb [7] |
| --- | --- | --- | --- | --- | --- | --- | --- | --- | --- | --- |
| CN1CCN(c2ncnc3[nH]cnc23)CC1 | 9.2 | 19.1 | 14 | 26.9 | – | – | – | – | – | – |
